# Data published in ChEMBL document CHEMBL3997768, “The synthesis and antistaphylococcal activity of dehydroabietic acid derivatives: modifications at C12 and C7” (2017).
# Active and inactive are the calls of the source. The rule behind the calls is not given here.
# Tests used:
# Format in all cases: functional
# Staphylococcus aureus [1] = test: Antibacterial activity against Staphylococcus aureus Newman after 18 hrs by two fold serial dilution method
# In short: (§1)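 Strains were grown overnight at 37 °C in TSB without antibiotic, diluted 1000-fold, and grown 2–3 h to A600 0.6. They were then diluted 1:400 in fresh TSB. Compounds in DMSO were two-fold serially diluted to a final 0.39–50 and mixed with an equal volume of bacteria. A600 was read after 18 h. MIC is the lowest concentration inhibiting growth. Triplicate; vancomycin and tetracycline were positive controls.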
# Escherichia coli = test: Antibacterial activity against Escherichia coli AB1157 at 50 ug/ml after 18 hrs by two fold serial dilution method; in short: as §1
# Staphylococcus aureus [2] = test: Antibacterial activity against aminoglycosides/tetracycline-resistant Staphylococcus aureus NRS-1 after 18 hrs by two fold serial dilution method; settings: NRS-1, 18 h
# In short: (§2)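 Strains grown overnight at 37 °C in TSB without antibiotic. Cultures were diluted 1000-fold, grown at 37 °C for 2–3 h to A600 0.6, then diluted 1:400 in fresh TSB. Equal volumes of bacteria and two-fold serial DMSO dilutions (final 0.39–50) were mixed. A600 was read after 18 h. MIC was the lowest concentration inhibiting growth. Run in triplicate, with vancomycin and tetracycline controls.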
# Staphylococcus aureus [3] = test: Antibacterial activity against erythromycin-resistant Staphylococcus aureus NRS-70 after 18 hrs by two fold serial dilution method; settings: NRS-70, 18 h; in short: as §2
# Staphylococcus aureus [4] = test: Antibacterial activity against oxacillin/tetracycline-resistant Staphylococcus aureus NRS-100 after 18 hrs by two fold serial dilution method; settings: NRS-100, 18 h; in short: as §2
# Staphylococcus aureus [5] = test: Antibacterial activity against gentamicin-resistant Staphylococcus aureus NRS-108 after 18 hrs by two fold serial dilution method; settings: NRS-108, 18 h; in short: as §2
# Staphylococcus aureus [6] = test: Antibacterial activity against linezolid-resistant Staphylococcus aureus NRS-271 containing phage type E-MRSA after 18 hrs by two fold serial dilution method; settings: NRS-271, 18 h; in short: as §2
Compound,MIC (Staphylococcus aureus [1]),Activity (Escherichia coli),further results
CC(C)c1cc2c(cc1Br)[C@@]1(C)CCC[C@@](C)(C(=O)O)[C@@H]1C/C2=N\OCCNC(=O)C1CC1,57.8 to 77 µM,inactive,–
CC(C)c1cc2c(cc1Br)[C@@]1(C)CCC[C@@](C)(C(=O)O)[C@@H]1C/C2=N\OCCCNC(=O)Cc1ccccc1,17.1 µM,inactive,–
CC(C)c1cc2c(cc1Br)[C@@]1(C)CCC[C@@](C)(C(=O)O)[C@@H]1C/C2=N\OCCNC(=O)Cc1ccccc1C(F)(F)F,7.84 µM,inactive,–
CC(C)c1cc2c(cc1Br)[C@@]1(C)CCC[C@@](C)(C(=O)O)[C@@H]1C/C2=N\OCCNC(=O)Cc1ccc(C(F)(F)F)cc1,5.88 to 7.84 µM,inactive,–
COc1ccc(C(=O)NCCCO/N=C2\C[C@H]3[C@](C)(C(=O)O)CCC[C@]3(C)c3cc(Br)c(C(C)C)cc32)cc1,12.5 to 16.7 µM,inactive,–
CC(C)c1cc2c(cc1Br)[C@@]1(C)CCC[C@@](C)(C(=O)O)[C@@H]1C/C2=N\OCCNC(=O)c1cc(Br)cs1,5.86 to 7.81 µM,inactive,–
CC(C)c1cc2c(cc1Br)[C@@]1(C)CCC[C@@](C)(C(=O)O)[C@@H]1C/C2=N\OCCCNC(=O)c1ccccn1,21.9 µM,inactive,–
CC(C)C(=O)NCCO/N=C1\C[C@H]2[C@](C)(C(=O)O)CCC[C@]2(C)c2cc(Br)c(C(C)C)cc21,76.7 to 95.9 µM,inactive,–
CC(C)c1cc2c(cc1Br)[C@@]1(C)CCC[C@@](C)(C(=O)O)[C@@H]1C/C2=N\OCCCN,> 107 µM,inactive,–
CC(C)c1cc2c(cc1Br)[C@@]1(C)CCC[C@@](C)(C(=O)O)[C@@H]1C/C2=N\OCCCNC(=O)Cc1ccccc1C(F)(F)F,7.67 µM,inactive,–
CC(C)c1cc2c(cc1Br)[C@@]1(C)CCC[C@@](C)(C(=O)O)[C@@H]1C/C2=N\OCCCNC(=O)C(C)(C)C,72.8 to 91 µM,inactive,–
CC(C)c1cc2c(cc1Br)[C@@]1(C)CCC[C@@](C)(C(=O)O)[C@@H]1C/C2=N\OCCNC(=O)Cc1cccc(C(F)(F)F)c1,5.88 to 7.84 µM,inactive,–
COc1ccc(C(=O)NCCO/N=C2\C[C@H]3[C@](C)(C(=O)O)CCC[C@]3(C)c3cc(Br)c(C(C)C)cc32)cc1,25.6 to 34.2 µM,inactive,–
CC(C)c1cc2c(cc1Br)[C@@]1(C)CCC[C@@](C)(C(=O)O)[C@@H]1C/C2=N\OCCN,> 111 µM,inactive,–
CN[C@H](CC(C)C)C(=O)N[C@H]1C(=O)N[C@@H](CC(N)=O)C(=O)N[C@H]2C(=O)N[C@H]3C(=O)N[C@H](C(=O)N[C@H](C(=O)O)c4cc(O)cc(O)c4-c4cc3ccc4O)[C@H](O)c3ccc(c(Cl)c3)Oc3cc2cc(c3O[C@@H]2O[C@H](CO)[C@@H](O)[C@H](O)[C@H]2O[C@H]2C[C@](C)(N)[C@H](O)[C@H](C)O2)Oc2ccc(cc2Cl)[C@H]1O [VANCOMYCIN],< 1.73 µM,–,MIC (Staphylococcus aureus [2]): 1.72 to 3.45 µM; MIC (Staphylococcus aureus [3]): < 1.72 µM; MIC (Staphylococcus aureus [4]): 0.86 to 1.72 µM; MIC (Staphylococcus aureus [5]): < 1.72 µM; MIC (Staphylococcus aureus [6]): < 1.72 µM
Cc1ccc(C(=O)NCCO/N=C2\C[C@H]3[C@](C)(C(=O)O)CCC[C@]3(C)c3cc(Br)c(C(C)C)cc32)s1,13 to 17.4 µM,inactive,–
CCc1ccc(C(=O)NCCO/N=C2\C[C@H]3[C@](C)(C(=O)O)CCC[C@]3(C)c3cc(Br)c(C(C)C)cc32)cc1,4.28 to 6.42 µM,inactive,–
CCCCCC(=O)NCCO/N=C1\C[C@H]2[C@](C)(C(=O)O)CCC[C@]2(C)c2cc(Br)c(C(C)C)cc21,13.6 to 18.2 µM,inactive,–
CC(=O)NCCO/N=C1\C[C@H]2[C@](C)(C(=O)O)CCC[C@]2(C)c2cc(Br)c(C(C)C)cc21,> 101 µM,inactive,–
CC(C)c1cc2c(cc1Br)[C@@]1(C)CCC[C@@](C)(C(=O)O)[C@@H]1C/C2=N\OCCNC(=O)c1c(F)c(F)c(F)c(F)c1F,5.81 to 7.75 µM,inactive,–
CC(C)c1cc2c(cc1Br)[C@@]1(C)CCC[C@@](C)(C(=O)O)[C@@H]1C/C2=N\OCCNC(=O)c1ccccc1,18 to 22.5 µM,inactive,–
CC(C)c1cc2c(cc1Br)[C@@]1(C)CCC[C@@](C)(C(=O)O)[C@@H]1C/C2=N\OCCNC(=O)c1ccccn1,26.9 to 35.9 µM,inactive,–
CC(C)c1ccc2c(c1)CC[C@H]1[C@](C)(C(=O)O)CCC[C@]21C [DEHYDROABIETIC ACID],41.6 to 66.6 µM,inactive,–
